From ChEMBL document CHEMBL4825779, “Sulfur Analogues of Tyrosine in the Development of Triazene Hybrid Compounds: A New Strategy against Melanoma” (ACS Med Chem Lett, 2021)

T1: Tyrosinase (Agaricus bisporus, UniProt O42713)
T1 sequence (O42713 whole entry): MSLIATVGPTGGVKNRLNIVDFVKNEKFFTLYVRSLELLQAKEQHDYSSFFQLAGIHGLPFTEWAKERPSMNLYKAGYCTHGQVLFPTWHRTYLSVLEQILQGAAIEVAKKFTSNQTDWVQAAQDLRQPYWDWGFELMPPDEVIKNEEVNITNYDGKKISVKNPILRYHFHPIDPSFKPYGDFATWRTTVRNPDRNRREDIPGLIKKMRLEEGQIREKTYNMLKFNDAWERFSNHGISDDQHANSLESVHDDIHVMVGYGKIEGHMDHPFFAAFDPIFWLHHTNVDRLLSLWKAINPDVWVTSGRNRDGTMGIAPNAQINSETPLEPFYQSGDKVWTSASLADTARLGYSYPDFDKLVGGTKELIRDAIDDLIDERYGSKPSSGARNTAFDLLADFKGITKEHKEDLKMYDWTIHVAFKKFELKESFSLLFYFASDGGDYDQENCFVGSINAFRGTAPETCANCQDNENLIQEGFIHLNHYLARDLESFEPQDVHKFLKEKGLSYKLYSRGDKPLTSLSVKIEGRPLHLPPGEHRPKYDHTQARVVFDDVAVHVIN


Assays:
[1] = Half life of the compound in PBS buffer at pH 7.4 by HPLC analysis; format: physicochemical
In short: (§1)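 Stability run at 37 °C in PBS pH 7.4 or 80% human plasma. HPLC followed loss of parent and appearance of hydrolysis products over at least 3 half-lives. Decay fitted pseudo-first-order: kobs taken as the slope of ln(concentration) vs time, and t1/2 calculated from kobs.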

[2] = Half life in 80% human plasma by HPLC analysis; format: ADME, cell-free; in short: as §1
[3] = Cytotoxicity against human MNT-1 cells assessed as reduction in cell viability incubated for 72 hrs by MTS assay; format: functional, cell-based; conditions: MNT-1, 72 h
In short: (§2)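 Cell lines: MNT-1 and A375 (human melanoma), B16F10 (murine melanoma) and HaCaT (human keratinocytes). Compounds incubated with cells for 72 h; IC50 reported in μM.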

B16-F10 = assay: Cytotoxicity against mouse B16-F10 cells assessed as reduction in cell viability incubated for 72 hrs by MTS assay; format: functional, cell-based; conditions: B16-F10, 72 h; in short: as §2
A-375 = assay: Cytotoxicity against human A-375 cells assessed as reduction in cell viability incubated for 72 hrs by MTS assay; format: functional, cell-based; conditions: A-375, 72 h; in short: as §2
[4] = Selectivity index, ratio of IC50 for human HaCaT cells to IC50 for human MNT-1 cells by MTS assay
[5] = Selectivity index, ratio of IC50 for human HaCaT cells to IC50 for mouse B16-F10 cells by MTS assay; format: toxicity; conditions: HaCaT cells and B16-F10 cells, read-out: Ratio IC50
In short: (§3)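 Human HaCaT keratinocytes and the melanoma line (human A375 or murine B16F10) were each incubated with compound for 72 h, and IC50 was determined in each line. Selectivity index is HaCaT IC50 divided by melanoma-line IC50.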

[6] = Selectivity index, ratio of IC50 for human HaCaT cells to IC50 for human A-375 cells by MTS assay; in short: as §3
[7] = 1-Octanol/phosphate buffer apparent partition coefficient, logP of the compound measured after 30 mins by HPLC analysis; format: physicochemical
Tyrosinase [8] = target: T1, Tyrosinase; assay: Substrate activity at mushroom tyrosinase assessed as half-life of the compound by HPLC analysis; format: ADME
In short: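 Incubated with mushroom tyrosinase at 100 units/mL. Reaction followed by HPLC to derive substrate half-life (min).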

HaCaT = assay: Cytotoxicity against human HaCaT cells assessed as reduction in cell viability incubated for 72 hrs by MTS assay; format: cell-based; in short: as §2
Tyrosinase [9] = target: T1, Tyrosinase; assay: Drug metabolism assessed as mushroom tyrosinase-mediated drug oxidation by measuring compound 18c formation measured after 0.5 to 4 mins by HPLC analysis; format: ADME; conditions: time 0.5-4 min
Tyrosinase [10] = target: T1, Tyrosinase; assay: Drug metabolism assessed as mushroom tyrosinase-mediated drug oxidation by measuring 3-(4-cyanophenyl)-N-(2-(3,4-dioxocyclohexa-1,5-dienylthio)ethyl)-1-methyltriaz-2-ene-1-carboxamide formation measured after 2 hrs by HPLC analysis; format: ADME
[11] = Selectivity index, ratio of IC50 for human HaCaT cells to IC50 for human cells by MTS assay
Tyrosinase [12] = target: T1, Tyrosinase; assay: Drug metabolism assessed as mushroom tyrosinase-mediated drug oxidation by measuring dihydroxylated metabolite formation with m/z 344 by mass spectrometry; format: ADME
[13] = Hepatotoxicity in rat liver microsomes assessed as GSH depletion measured after 180 mins by Ellman's method; format: toxicity, Microsome; conditions: 3 h
[14] = Drug metabolism in rat liver microsomes assessed as CYP450-mediated o-quinone formation measured after 3 hrs by HPLC analysis; format: ADME, Microsome
Tyrosinase [15] = target: T1, Tyrosinase; assay: Drug metabolism assessed as mushroom tyrosinase-mediated drug oxidation by measuring dihydroxylated metabolite formation with m/z 408 by mass spectrometry; format: ADME
Tyrosinase [16] = target: T1, Tyrosinase; assay: Drug metabolism assessed as mushroom tyrosinase-mediated drug oxidation by measuring dihydroxylated metabolite formation with m/z 410 by mass spectrometry; format: ADME
[17] = substrate: CCOC(=O)c1ccc(/N=N/N(C)C(=O)NCCSc2ccc(O)cc2)cc1; assay: (§4) Substrate activity at mushroom tyrosinase assessed as Km by Michaelis-Menten based analysis; format: ADME, Agaricus bisporus
[18] = substrate: CN(/N=N/c1ccc(C#N)cc1)C(=O)NCCSc1ccc(O)cc1; assay: as §4; format: ADME, Agaricus bisporus
[19] = substrate: Cc1ccc(/N=N/N(C)C(=O)NCCSc2ccc(O)cc2)cc1; assay: as §4; format: ADME, Agaricus bisporus

| Molecule | half-life [1] | half-life [2] | IC50 [3] | IC50 (B16-F10) | IC50 (A-375) | Ratio IC50 [4] | selectivity ratio [5] | Ratio IC50 [6] | half-life (Tyrosinase [8]) | IC50 (HaCaT) | also measured |
| --- | --- | --- | --- | --- | --- | --- | --- | --- | --- | --- | --- |
| CCOC(=O)c1ccc(/N=N/N(C)C(=O)CCSc2ccc(O)cc2)cc1 | 130 h | 6.57 h | > 75 µM | > 75 µM | 61 µM | 2 | 2 | 2 | – | – | – |
| CN(/N=N/c1ccc(C#N)cc1)C(=O)NCCSc1ccc(O)cc1 | > 240 h | 74 h | > 75 µM | > 75 µM | – | 2 | 2 | – | 0.5 min | > 150 µM | logD at 0.5 h [7]: 3.49; Drug metabolism (Tyrosinase [9]): Metabolite_Detected; Drug metabolism (Tyrosinase [10]): Metabolite_Notdetected; Ratio IC50 [11]: 2 |
| NCCSc1ccc(O)cc1 | – | – | 42.8 µM | > 75 µM | – | >=3 | – | – | – | > 125 µM | – |
| CN/N=N/c1ccc(Br)cc1 | – | – | > 60 µM | > 60 µM | – | – | – | – | – | > 60 µM | – |
| CN=NNc1ccc(C(C)=O)cc1 | – | – | > 75 µM | > 75 µM | – | – | – | – | – | > 130 µM | – |
| Cc1ccc(/N=N/N(C)C(=O)CCSc2ccc(O)cc2)cc1 | 101 h | 8.7 h | – | > 75 µM | 47 µM | 2 | 2 | <1 | 2.3 min | 45.8 µM | Drug metabolism (Tyrosinase [12]): Metabolite_Detected |
| CN(/N=N/c1ccc(Br)cc1)C(=O)NCCSc1ccc(O)cc1 | > 240 h | 105 h | > 75 µM | > 75 µM | – | 2 | 2 | – | 0.5 min | > 150 µM | logD at 0.5 h [7]: 3.95; Activity [13]: Non-Toxic; Drug metabolism [14]: Metabolite_Notdetected; Ratio IC50 [11]: 2 |
| Cc1ccc(/N=N/N(C)C(=O)NCCSc2ccc(O)cc2)cc1 | > 240 h | 88.5 h | 74.1 µM | 78.3 µM | – | 2 | 2 | – | 1.9 min | > 130 µM | logD at 0.5 h [7]: 4.21; Ratio IC50 [11]: 2 |
| CN=NNc1ccc(C#N)cc1 | – | – | > 60 µM | > 60 µM | – | – | – | – | – | > 60 µM | – |
| CC(=O)c1ccc(/N=N/N(C)C(=O)NCCSc2ccc(O)cc2)cc1 | > 240 h | 61.6 h | > 75 µM | > 75 µM | – | 2 | 2 | – | 1 min | > 150 µM | logD at 0.5 h [7]: 3.44; Ratio IC50 [11]: 2 |
| Cn1nnc2c(C(N)=O)ncn2c1=O [TEMOZOLOMIDE] | – | – | > 75 µM | > 75 µM | > 75 µM | – | – | – | – | > 75 µM | – |
| CN(/N=N/c1ccc(Cl)cc1)C(=O)CCSc1ccc(O)cc1 | – | – | – | > 75 µM | > 75 µM | 2 | 2 | 2 | – | > 75 µM | – |
| CN(/N=N/c1ccc(Br)cc1)C(=O)CCSc1ccc(O)cc1 | 106 h | 8.3 h | > 75 µM | > 75 µM | 55 µM | 2 | 2 | 2 | 2.1 min | – | Drug metabolism (Tyrosinase [15]): Metabolite_Detected; Drug metabolism (Tyrosinase [16]): Metabolite_Detected |
| CCOC(=O)c1ccc(/N=N/NC)cc1 | – | – | > 60 µM | > 60 µM | – | – | – | – | – | > 60 µM | – |
| CC(=O)c1ccc(/N=N/N(C)C(=O)CCSc2ccc(O)cc2)cc1 | 139 h | 4.9 h | > 75 µM | > 75 µM | > 75 µM | 2 | 2 | 2 | – | – | – |
| CN(/N=N/c1ccc(C#N)cc1)C(=O)CCSc1ccc(O)cc1 | 86.4 h | 2.99 h | > 75 µM | > 75 µM | > 75 µM | 2 | 2 | 2 | – | – | – |
| Tyrosinase (Agaricus bisporus) (protein) MSLIATVGPTGGVKNRLNIVDFVKNEKFFTLYVRSLELLQAKEQHDYSSFFQLAGIHGLPFTEWAKERPSMNLYKAGYCTHGQVLFPTWHRTYLSVLEQILQGAAIEVAKKFTSNQTDWVQAAQDLRQPYWDWGFELMPPDEVIKNEEVNITNYDGKKISVKNPILRYHFHPIDPSFKPYGDFATWRTTVRNPDRNRREDIPGLIKKMRLEEGQIREKTYNMLKFNDAWERFSNHGISDDQHANSLESVHDDIHVMVGYGKIEGHMDHPFFAAFDPIFWLHHTNVDRLLSLWKAINPDVWVTSGRNRDGTMGIAPNAQINSETPLEPFYQSGDKVWTSASLADTARLGYSYPDFDKLVGGTKELIRDAIDDLIDERYGSKPSSGARNTAFDLLADFKGITKEHKEDLKMYDWTIHVAFKKFELKESFSLLFYFASDGGDYDQENCFVGSINAFRGTAPETCANCQDNENLIQEGFIHLNHYLARDLESFEPQDVHKFLKEKGLSYKLYSRGDKPLTSLSVKIEGRPLHLPPGEHRPKYDHTQARVVFDDVAVHVIN | – | – | – | – | – | – | – | – | – | – | Km [17]: 64 µM; Km [18]: 64 µM; Km [19]: 64 µM |
